Source: ChEMBL document CHEMBL1275434, “In vitro evaluation of CBR-2092, a novel rifamycin-quinolone hybrid antibiotic: studies of the mode of action in Staphylococcus aureus” (Antimicrob Agents Chemother, 2008)
Converted amounts (≈) assume the structure as drawn. The source made the active and inactive calls. The calls are words filed in the database; no cut-off is given here.

Key:
Staphylococcus aureus [1] = test: Antimicrobial activity against wild-type Staphylococcus aureus CB190; assay type: functional
Staphylococcus aureus [2] = test: Antimicrobial activity against Staphylococcus aureus CB1880 harboring rpoB R484H mutant gene by broth microdilution method; assay type: functional
Procedure, shortened: (§1)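 CLSI broth microdilution MIC in MHII broth with 0.002% (vol/vol) polysorbate 80. Isolates came from daily stepwise broth passage at sub-MIC drug (MHII without polysorbate 80, 10^6 CFU/ml inoculum, 20–24 h shaking at 37°C), were purified drug-free, and were sequenced at target loci.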

Staphylococcus aureus [3] = test: Antimicrobial activity against Staphylococcus aureus CB1884 harboring rpoB R484H mutant gene, L520 deficient gyrA gene, gyrA S84L mutant gene, R236 duplicated par C gene and parCH103Y mutant gene by broth microdilution; assay type: functional; procedure, shortened: as §1
Staphylococcus aureus [4] = test: Inhibition of cell wall synthesis in Staphylococcus aureus CB190 assessed as decrease in [2,3-3H]D-alanine incorporation at 0.5 ug/ml; assay type: functional, organism-based
Staphylococcus aureus [5] = test: Inhibition of RNA synthesis in quinolone-resistant Staphylococcus aureus CB814 harboring gyrA S84L and parC S80F mutant genes assessed as decrease in [5,6-3H]uridine incorporation at 0.5 ug/ml; assay type: functional, organism-based
Procedure, shortened: (§2)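 Macromolecular synthesis time course in S. aureus, measuring incorporation of [methyl-3H]thymidine (DNA), [5,6-3H]uridine (RNA) or [2,3-3H]D-alanine (cell wall). At each time point, incorporation is expressed as percent of the DMSO-treated control culture. Incorporation at time zero is set to 100%.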

Staphylococcus aureus [6] = test: Inhibition of cell wall synthesis in quinolone-resistant Staphylococcus aureus CB814 harboring gyrA S84L and parC S80F mutant genes assessed as decrease in [2,3-3H]D-alanine incorporation at 0.5 ug/ml; assay type: functional, organism-based; procedure, shortened: as §2
Staphylococcus aureus [7] = test: Antimicrobial activity against rifampin-sensitive Staphylococcus aureus CB190 harboring rpo BH481D mutant gene by broth microdilution method; assay type: functional
Procedure, shortened: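 CLSI broth microdilution MIC in cation-adjusted Mueller-Hinton (MHII) broth supplemented with 0.002% (vol/vol) polysorbate 80, included to limit compound loss to plastic surfaces.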

Staphylococcus aureus [8] = test: Antimicrobial activity against Staphylococcus aureus CB1522 harboring by broth microdilution method; assay type: functional
Staphylococcus aureus [9] = test: Antimicrobial activity against Staphylococcus aureus CB1327 harboring rpoB H481Y and gyrA S84L mutant genes selected after 0.2 ug/ml drug exposure by broth microdilution method; assay type: functional
Procedure, shortened: (§3)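 CLSI broth microdilution MIC in cation-adjusted Mueller-Hinton (MHII) broth with 0.002% (vol/vol) polysorbate 80. Single-step mutants were selected on agar […], purified by drug-free passage, their phenotype re-verified, and resistance loci sequenced.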

Staphylococcus aureus [10] = test: Antimicrobial activity against Staphylococcus aureus CB1421 harboring rpoB H481Y, parC S80F and gyrA S84L mutant genes selected after 0.18 ug/ml drug exposure by broth microdilution method; assay type: functional; procedure, shortened: as §3

CO[C@H]1/C=C/O[C@@]2(C)Oc3c(C)c(O)c4c(O)c(c(/C=N/N5CCC(N(C)C6([C@@H]7CCN(c8c(F)cn9c(=O)c(C(=O)O)cc(C%10CC%10)c9c8C)C7)CC6)CC5)c(O)c4c3C2=O)NC(=O)/C(C)=C\C=C\[C@H](C)[C@H](O)[C@@H](C)[C@@H](O)[C@@H](C)[C@H](OC(C)=O)[C@@H]1C
Time (Staphylococcus aureus [1]): 38 min | MIC (Staphylococcus aureus [2]): 0.12 µg/mL (≈ 0.0996 µM) | MIC (Staphylococcus aureus [3]): 64 µg/mL (≈ 53.1 µM) | Activity (Staphylococcus aureus [4]): Active | Activity (Staphylococcus aureus [5]): Active | Activity (Staphylococcus aureus [6]): Active | MIC (Staphylococcus aureus [7]): 0.25 µg/mL (≈ 0.207 µM) | MIC (Staphylococcus aureus [8]): 0.25 µg/mL (≈ 0.207 µM) | MIC (Staphylococcus aureus [9]): 0.5 µg/mL (≈ 0.415 µM) | MIC (Staphylococcus aureus [10]): 1 µg/mL (≈ 0.83 µM)
